ChEMBL document CHEMBL4396918, “Identification of a potent small-molecule inhibitor of bacterial DNA repair that potentiates quinolone antibiotic activity in methicillin-resistant Staphylococcus aureus” (Bioorg Med Chem, 2019)
Activity calls are given as the source filed them. No cut-off for these calls is given here.

What was measured:
[1] = molecular target: T1, DNA gyrase (Escherichia coli) (UniProt P0AES6+P0AES4); experiment: Inhibition of Escherichia coli DNA gyrase (A2B2 tetramer) at 12.5 uM using relaxed pBR322 as substrate preincubated for 30 mins followed by enzyme addition by SYBR staining-based agarose gel electrophoresis method; assay type: protein-complex assay
Procedure, shortened: (§1)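 Supercoiling of relaxed pBR322 by DNA gyrase, with products (relaxed, […], supercoiled) resolved by agarose gel electrophoresis. Supercoiled fraction quantified by densitometry. Mean ± SEM of 3 technical replicates.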

Escherichia coli = experiment: Inhibition of Escherichia coli DNA topoisomerase IV using supercoiled pQE80L as substrate at 12.5 uM incubated for 30 mins by ethidium bromide staining-based agarose gel electrophoresis method
Staphylococcus aureus [2] = experiment: Synergistic antibacterial activity against Staphylococcus aureus USA300 JE2 assessed as dose reduction index at 100 uM at 1:1 test compound to ciprofloxacin measured every 30 mins for 17 hrs; assay type: functional
Procedure, shortened: (§2)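 OD600 recorded over 17 h at 37 °C. Exponential-phase growth rate used for dose–response EC50 fitting. Combination index and dose-reduction index calculated by the Chou–Talalay method versus fraction affected.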

Staphylococcus aureus [3] = experiment: Synergistic antibacterial activity against Staphylococcus aureus USA300 JE2 assessed as ciprofloxacin dose reduction index at 100 uM at 1:1 test compound to ciprofloxacin measured every 30 mins for 17 hrs; assay type: functional; procedure, shortened: as §2
[4] = Ratio of EC50 for antibacterial activity against Escherichia coli K-12 BW25113 to EC50 for Staphylococcus aureus SH1000; assay type: functional
Staphylococcus aureus [5] = experiment: Potentiation of ciprofloxacin-induced antibacterial activity against methicillin resistant Staphylococcus aureus USA300 JE2 assessed as fold reduction in ciprofloxacin EC50 incubated for 18 hrs in presence of 0.5 times MIC ciprofloxacin by broth microdilution method relative to ciprofloxacin; assay type: functional
[6] = molecular target: T1, DNA gyrase (Escherichia coli); experiment: Inhibition of Escherichia coli DNA gyrase (A2B2 tetramer) assessed as Fraction supercoiled at 12.5 uM using relaxed pBR322 as substrate preincubated for 30 mins followed by enzyme addition by SYBR staining-based agarose gel electrophoresis method; assay type: protein-complex assay; procedure, shortened: as §1
[7] = test system: Staphylococcus aureus subsp. aureus USA300; experiment: Inhibition of AddAB in Staphylococcus aureus USA300 JE2 transformed with pCN34 PrecA-gfp reporter plasmid assessed as decrease in cell number at 66 uM measured at 15 mins interval for 17 hrs by GFP reporter gene assay
Procedure, shortened: (§3)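 S. aureus JE2 carrying a recA-promoter GFP reporter. […] Cell number was read as OD600 and SOS activation as GFP fluorescence, then normalized as fluorescence per cell. Mean ± SEM, n = 3 biological replicates.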

[8] = test system: Staphylococcus aureus subsp. aureus USA300; details: JE2, 66 uM
[9] = Inhibition of N-terminal strep2-tagged AddA (unknown origin) expressed in Escherichia coli BL21 cells transformed with pET28 plasmid by Western blot based pull down assay
Procedure, shortened: (§4)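 Pulldown from E. coli SoluBL21 expressing StrepII-tagged AddA and His6-tagged AddB from pET28b+, induced overnight at 16 °C. Lysates were obtained by sonication and incubated with compound-functionalized Sepharose or DMSO-treated, Tris-quenched control beads. Beads were washed three times in lysis buffer and eluted in SDS-PAGE sample buffer. Western blots used anti-His6 and anti-StrepII detection.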

[10] = Inhibition of N-terminal his6-tagged AddB (unknown origin) expressed in Escherichia coli BL21 cells transformed with pET28 plasmid by Western blot based pull down assay; procedure, shortened: as §4
[11] = test system: Staphylococcus aureus subsp. aureus USA300; experiment: Inhibition of AddAB in Staphylococcus aureus USA300 JE2 transformed with pCN34 PrecA-gfp reporter plasmid assessed as inhibition of SOS response by measuring reduction in green fluorescence per cell at 66 uM measured at 15 mins interval for 17 hrs by GFP reporter gene assay; procedure, shortened: as §3
Staphylococcus aureus [12] = experiment: Synergistic antibacterial activity against Staphylococcus aureus USA300 JE2 assessed as dose reduction index at 100 uM at 1:2 test compound to ciprofloxacin measured every 30 mins for 17 hrs; assay type: functional; procedure, shortened: as §2
Staphylococcus aureus [13] = experiment: Synergistic antibacterial activity against Staphylococcus aureus USA300 JE2 assessed as ciprofloxacin dose reduction index at 100 uM at 1:2 test compound to ciprofloxacin measured every 30 mins for 17 hrs; assay type: functional; procedure, shortened: as §2

Structure (SMILES) | Ratio EC50 [4] | fold change (FC) (Staphylococcus aureus [5]) | further results
CCn1cc(C(=O)O)c(=O)c2cnc(N3CCN(C(=S)Nc4cccc(C(F)(F)F)c4)CC3)nc21 | >10 | >4 | inhibition [1]: inactive; inhibition (Escherichia coli): inactive; Activity_index (Staphylococcus aureus [2]): 2.2; Activity_index (Staphylococcus aureus [3]): 1.8; Ratio [6]: 1.1
O=C(O)c1cn(C2CC2)c2cc(N3CCN(C(=S)Nc4cc(Cl)cc(Cl)c4)CC3)c(F)cc2c1=O | 2 - 5 | >3 | 
O=C(O)c1cn(C2CC2)c2cc(N3CCN(C(=S)Nc4cccc([N+](=O)[O-])c4)CC3)c(F)cc2c1=O |  | >4 | 
O=C(O)c1cn(C2CC2)c2cc(N3CCNCC3)c(F)cc2c1=O |  |  | inhibition (Escherichia coli): Active; inhibition [7]: Active; inhibition [8]: Active
O=C(O)c1cn(C2CC2)c2cc(N3CCN(C(=O)Nc4ccccc4)CC3)c(F)cc2c1=O |  |  | inhibition [9]: inactive; inhibition [10]: inactive
CCn1cc(C(=O)O)c(=O)c2cnc(N3CCN(C(=S)Nc4cccc(F)c4)CC3)nc21 | >10 | >4 | 
CCn1cc(C(=O)O)c(=O)c2cnc(N3CCN(C(=S)Nc4ccc(C(F)(F)F)cc4)CC3)nc21 | >10 | >4 | 
O=C(O)c1cn(C2CC2)c2cc(N3CCN(C(=S)Nc4ccc(C(F)(F)F)cc4)CC3)c(F)cc2c1=O | 2 - 5 | >3 | inhibition [1]: inactive; inhibition (Escherichia coli): inactive; Activity_index (Staphylococcus aureus [3]): 2.9; inhibition [7]: Active; inhibition [11]: Active; inhibition [9]: Active; inhibition [10]: Active; Ratio [6]: 1.2
CCn1cc(C(=O)O)c(=O)c2cnc(N3CCN(C(=S)Nc4cccc(Cl)c4)CC3)nc21 | >10 | >4 | inhibition [1]: inactive; Activity_index (Staphylococcus aureus [12]): 2; Activity_index (Staphylococcus aureus [13]): 2.2; Ratio [6]: 1.1
CCn1cc(C(=O)O)c(=O)c2cnc(N3CCN(C(=O)Nc4ccccc4)CC3)nc21 |  | >4 | inhibition [1]: inactive; inhibition (Escherichia coli): inactive; Ratio [6]: 1.1
O=C(O)c1cn(C2CC2)c2cc(N3CCN(C(=S)Nc4cccc(C(F)(F)F)c4)CC3)c(F)cc2c1=O | 2 - 5 | >3 | 
O=C(O)c1cn(C2CC2)c2cc(N3CCN(C(=S)Nc4cccc(Cl)c4)CC3)c(F)cc2c1=O | 2 - 5 | >3 | 
O=C(O)c1cn(C2CC2)c2cc(N3CCN(C(=S)Nc4cc(C(F)(F)F)cc(C(F)(F)F)c4)CC3)c(F)cc2c1=O |  | >4 | 
CCn1cc(C(=O)O)c(=O)c2cnc(N3CCN(C(=S)Nc4cc(Cl)cc(Cl)c4)CC3)nc21 | >50 | >4 | 
O=C(O)c1cn(C2CC2)c2cc(N3CCN(C(=S)Nc4cccc(F)c4)CC3)c(F)cc2c1=O | 2 - 5 | >3 | 
CCn1cc(C(=O)O)c(=O)c2cnc(N3CCN(C(=S)Nc4cc(C(F)(F)F)cc(C(F)(F)F)c4)CC3)nc21 | >10 | >4 | 
O=C(O)c1cn(C2CC2)c2cc(N3CCN(C(=S)Nc4ccc([N+](=O)[O-])cc4)CC3)c(F)cc2c1=O |  | 20 | 
